ChEMBL document CHEMBL3351887, “'Click' assembly of glycoclusters and discovery of a trehalose analogue that retards Aβ40 aggregation and inhibits Aβ40-induced neurotoxicity” (Bioorg Med Chem Lett, 2014)

Assays:
[1] = biological target: Amyloid-beta precursor protein (Homo sapiens) (UniProt P05067); experiment: Inhibition of amyloid beta-40 aggregation (unknown origin) assessed as extension of lag phase of Abeta40 aggregation by ThT fluorescence assay
Procedure, shortened: (§1)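 Monomer-rich Aβ40 (35 µM, supernatant after NaOH dissolution, sonication and ultracentrifugation) was incubated with 10 nM–100 µM compound in 20 mM phosphate buffer pH 7.4 (I 0.15 M), with 20 µM ThT and 0.007% NaN3, quiescent at 37 °C. Fluorescence (ex 440, em 480 nm) was read every 5 min. Lag time came from an empirical sigmoidal nonlinear-regression fit; mean ± SE of four independent experiments.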

[2] = biological target: Amyloid-beta precursor protein (Homo sapiens) (UniProt P05067); experiment: Inhibition of amyloid beta-40 aggregation (unknown origin) assessed as extension of lag phase of Abeta40 aggregation at 100 uM by ThT fluorescence assay; design: scale not given: the % may be the effect or the level left; procedure, shortened: as §1
[3] = biological target: Amyloid-beta precursor protein (Homo sapiens) (UniProt P05067); experiment: Inhibition of amyloid beta-40 aggregation (unknown origin) assessed as alpha-helix at 6 uM after 72 hrs by CD spectra analysis (reference value: 11 to 15%); design: scale not given: the % may be the effect or the level left
[4] = biological target: Amyloid-beta precursor protein (Homo sapiens) (UniProt P05067); experiment: Inhibition of amyloid beta-40 aggregation (unknown origin) assessed as alpha-helix at 30 uM after 72 hrs by CD spectra analysis (reference value: 11 to 15%); design: scale not given: the % may be the effect or the level left
[5] = biological target: Amyloid-beta precursor protein (Homo sapiens) (UniProt P05067); experiment: Inhibition of amyloid beta-40 aggregation (unknown origin) assessed as alpha-helix at 150 uM after 72 hrs by CD spectra analysis (reference value: 11 to 15%); design: scale not given: the % may be the effect or the level left
[6] = biological target: Amyloid-beta precursor protein (Homo sapiens) (UniProt P05067); experiment: Inhibition of amyloid beta-40 aggregation (unknown origin) assessed as beta-sheet at 6 uM after 72 hrs by CD spectra analysis (reference value: 1 to 3%); design: scale not given: the % may be the effect or the level left
[7] = biological target: Amyloid-beta precursor protein (Homo sapiens) (UniProt P05067); experiment: Inhibition of amyloid beta-40 aggregation (unknown origin) assessed as beta-sheet at 30 uM after 72 hrs by CD spectra analysis (reference value: 1 to 3%); design: scale not given: the % may be the effect or the level left
[8] = biological target: Amyloid-beta precursor protein (Homo sapiens) (UniProt P05067); experiment: Inhibition of amyloid beta-40 aggregation (unknown origin) assessed as beta-sheet at 150 uM after 72 hrs by CD spectra analysis (reference value: 1 to 3%); design: scale not given: the % may be the effect or the level left
[9] = biological target: Amyloid-beta precursor protein (Homo sapiens) (UniProt P05067); experiment: Inhibition of amyloid beta-40 aggregation (unknown origin) assessed as beta-turns at 6 uM after 72 hrs by CD spectra analysis (reference value: 0%); design: scale not given: the % may be the effect or the level left
[10] = biological target: Amyloid-beta precursor protein (Homo sapiens) (UniProt P05067); experiment: Inhibition of amyloid beta-40 aggregation (unknown origin) assessed as beta-turns at 30 uM after 72 hrs by CD spectra analysis (reference value: 0%); design: scale not given: the % may be the effect or the level left
[11] = biological target: Amyloid-beta precursor protein (Homo sapiens) (UniProt P05067); experiment: Inhibition of amyloid beta-40 aggregation (unknown origin) assessed as beta-turns at 150 uM after 72 hrs by CD spectra analysis (reference value: 0%); design: scale not given: the % may be the effect or the level left
[12] = biological target: Amyloid-beta precursor protein (Homo sapiens) (UniProt P05067); experiment: Inhibition of amyloid beta-40 aggregation (unknown origin) assessed as unordered at 6 uM after 72 hrs by CD spectra analysis (reference value: 84 to 87%); design: scale not given: the % may be the effect or the level left
[13] = biological target: Amyloid-beta precursor protein (Homo sapiens) (UniProt P05067); experiment: Inhibition of amyloid beta-40 aggregation (unknown origin) assessed as unordered at 30 uM after 72 hrs by CD spectra analysis (reference value: 84 to 87%); design: scale not given: the % may be the effect or the level left
[14] = biological target: Amyloid-beta precursor protein (Homo sapiens) (UniProt P05067); experiment: Inhibition of amyloid beta-40 aggregation (unknown origin) assessed as unordered at 150 uM after 72 hrs by CD spectra analysis (reference value: 84 to 87%); design: scale not given: the % may be the effect or the level left
[15] = biological target: Amyloid-beta precursor protein (Homo sapiens) (UniProt P05067); experiment: Inhibition of amyloid beta-40 aggregation (unknown origin) assessed as fibril width at 300 uM for 7 days at pH 7.4 by transmission electron microscopy (reference value: 12.3 +/- 1.2 nanometer)
Procedure, shortened: (§2)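 Aβ40 (60 µM in control) was incubated quiescently with the compound at compound:Aβ40 molar ratios of 1:5, 1:1 and 5:1, pH 7.4, 37 °C, for 7 days. Fibril width and length were then measured from transmission electron microscopy images.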

[16] = biological target: Amyloid-beta precursor protein (Homo sapiens) (UniProt P05067); experiment: Inhibition of amyloid beta-40 aggregation (unknown origin) assessed as fibril length at 300 uM for 7 days at pH 7.4 by transmission electron microscopy (reference value: > 2 micrometer); procedure, shortened: as §2
[17] = Neuroprotective activity in C57BL/6 mouse primary cortical neurons assessed as reduction in amyloid beta-40-induced cell death at 40 uM pre-incubated with amyloid beta-40 for 6 hrs and measured after 48 hrs by trypan blue dye exclusion assay; format: functional, Cerebral cortex neuron; design: scale not given: the % may be the effect or the level left
Procedure, shortened: (§3)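 Aβ40 (40 µM) was preincubated with or without compound for 6 h at 37 °C, at molar ratios 1:1 and 2.5:1 (compound:Aβ40). It was then added to 7–9-day-old primary cortical neurons cultured from 6 pregnant C57BL/6 mice. After 48 h, cells were stained with trypan blue and live and dead cells were counted. Values are mean + SE.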

[18] = Neuroprotective activity in C57BL/6 mouse primary cortical neurons assessed as reduction in amyloid beta-40-induced cell death at 100 uM pre-incubated with amyloid beta-40 for 6 hrs and measured after 48 hrs by trypan blue dye exclusion assay; format: functional, Cerebral cortex neuron; design: scale not given: the % may be the effect or the level left; procedure, shortened: as §3
[19] = Toxicity in C57BL/6 mouse primary cortical neurons assessed as reduction in cell viability at 40 to 100 uM after 48 hrs by trypan blue dye exclusion assay; format: cell-based; details: cerebral cortex neuron

Amyloid-beta precursor protein (Homo sapiens), sequence (P05067 whole entry): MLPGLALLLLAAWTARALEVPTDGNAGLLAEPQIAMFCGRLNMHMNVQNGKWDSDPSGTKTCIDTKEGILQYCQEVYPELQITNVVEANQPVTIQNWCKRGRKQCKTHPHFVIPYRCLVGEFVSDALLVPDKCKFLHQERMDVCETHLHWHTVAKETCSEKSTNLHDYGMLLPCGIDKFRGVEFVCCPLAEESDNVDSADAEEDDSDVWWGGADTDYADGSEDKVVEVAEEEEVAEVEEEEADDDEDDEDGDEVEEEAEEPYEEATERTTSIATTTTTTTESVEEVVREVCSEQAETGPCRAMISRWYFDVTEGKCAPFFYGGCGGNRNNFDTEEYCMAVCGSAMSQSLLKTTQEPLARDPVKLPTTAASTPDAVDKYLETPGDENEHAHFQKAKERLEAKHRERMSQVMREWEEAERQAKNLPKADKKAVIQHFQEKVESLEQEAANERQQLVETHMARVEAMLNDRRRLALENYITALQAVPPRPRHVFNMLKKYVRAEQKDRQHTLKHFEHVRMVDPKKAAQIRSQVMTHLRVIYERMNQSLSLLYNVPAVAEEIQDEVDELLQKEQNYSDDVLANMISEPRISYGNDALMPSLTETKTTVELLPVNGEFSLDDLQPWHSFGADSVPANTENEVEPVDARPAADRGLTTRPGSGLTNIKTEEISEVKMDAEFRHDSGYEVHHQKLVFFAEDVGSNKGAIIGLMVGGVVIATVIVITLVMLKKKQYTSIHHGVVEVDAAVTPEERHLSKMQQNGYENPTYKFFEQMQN

In the case of `OC[C@H]1O[C@H](O[C@H]2O[C@H](Cn3cc(COCC(COCc4cn(C[C@H]5O[C@H](O[C@H]6O[C@H](CO)[C@@H](O)[C@H](O)[C@H]6O)[C@H](O)[C@@H](O)[C@@H]5O)nn4)(COCc4cn(C[C@H]5O[C@H](O[C@H]6O[C@H](CO)[C@@H](O)[C@H](O)[C@H]6O)[C@H](O)[C@@H](O)[C@@H]5O)nn4)COCC(COCc4cn(C[C@H]5O[C@H](O[C@H]6O[C@H](CO)[C@@H](O)[C@H](O)[C@H]6O)[C@H](O)[C@@H](O)[C@@H]5O)nn4)(COCc4cn(C[C@H]5O[C@H](O[C@H]6O[C@H](CO)[C@@H](O)[C@H](O)[C@H]6O)[C@H](O)[C@@H](O)[C@@H]5O)nn4)COCc4cn(C[C@H]5O[C@H](O[C@H]6O[C@H](CO)[C@@H](O)[C@H](O)[C@H]6O)[C@H](O)[C@@H](O)[C@@H]5O)nn4)nn3)[C@@H](O)[C@H](O)[C@H]2O)[C@H](O)[C@@H](O)[C@@H]1O`, the inhibition [1] is reported as “Dose-dependent effect”, the Activity [2] is reported as 45% and the Activity [3] is reported as 21%. The Activity [4] was 20%, the Activity [5] was 22% and the Activity [6] was 35%. The Activity [7] was 32%, the Activity [8] was 16% and the Activity [9] was 27%. For the same compound, the Activity [10] was 30%, the Activity [11] was 26% and the Activity [12] was 17%. It also gave an Activity [13] of 18%, an Activity [14] of 36% and an Activity [15] of 8.7 nm. The Activity [16] was < 2 µm, the Activity [17] was 45% and the Activity [18] was 59%. For the same compound, the Activity [19] was “Non-toxic”.
